Assay results as given in ChEMBL document CHEMBL1138216, “Design and synthesis of novel derivatives of the muscarinic agonist tetra(ethylene glycol)(3-methoxy-1,2,5-thiadiazol-4-yl) [3-(1-methyl-1,2,5,6-tetrahydropyrid-3-yl)-1,2,5-thiadiazol-4-yl] ether (CDD-0304): effects of structural modifications on the binding and activity at muscarinic receptor …” (J Med Chem, 2006).
The source made the active and inactive calls. The rule behind the calls is not given here.

How the values were obtained:
Rattus norvegicus = test: Antipsychotic activity in Sprague-Dawley rat assessed as ability to reverse apomorphine effect on prepulse inhibition of the startle response at 1 mg/kg, sc; assay type: functional, organism-based; design: dose 1 mg/kg
Summary of the method: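 Male Sprague-Dawley rats, 250-300 g, habituated a day before. Drug in water or saline sc (1 mL/kg) 25 min, apomorphine 1.0 mg/kg 5 min pre-test; muscarinic agonists 0.1-3 mg/kg. Session of 15 each pulse-alone (120 dB, 100 ms) and pulse preceded 200 ms by 20 ms prepulse 12 dB above 70 dB background; 12 rats/group; %PPI calculated.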

[1] = molecular target: T1, Muscarinic acetylcholine receptor M5 (Homo sapiens, UniProt P08912); test: Inhibition of [3H](R)-QNB binding to human M5 receptor expressed in A9 L cells; assay type: cell-based, A9L
T1 sequence (P08912 whole entry): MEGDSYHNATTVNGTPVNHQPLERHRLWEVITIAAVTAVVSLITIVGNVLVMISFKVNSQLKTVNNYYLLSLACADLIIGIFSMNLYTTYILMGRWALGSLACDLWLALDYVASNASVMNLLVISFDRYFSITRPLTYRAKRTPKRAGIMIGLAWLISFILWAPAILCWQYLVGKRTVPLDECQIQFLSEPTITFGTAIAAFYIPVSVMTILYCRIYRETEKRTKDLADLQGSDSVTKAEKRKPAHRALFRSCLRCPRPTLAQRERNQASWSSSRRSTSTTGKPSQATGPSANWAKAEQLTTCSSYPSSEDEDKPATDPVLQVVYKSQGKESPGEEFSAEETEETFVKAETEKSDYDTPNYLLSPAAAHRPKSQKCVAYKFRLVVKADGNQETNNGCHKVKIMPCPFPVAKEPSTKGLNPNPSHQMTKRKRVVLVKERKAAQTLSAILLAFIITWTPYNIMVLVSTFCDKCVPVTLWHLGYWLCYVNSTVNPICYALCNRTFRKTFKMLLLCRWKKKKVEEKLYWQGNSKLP
Summary of the method: (§1)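 Membranes from A9 L cells expressing the receptor; 0.1 nM [3H]-(R)-QNB with 14 concentrations of test ligand (0.01 nM to 3 mM) in 25 mM sodium phosphate pH 7.4, 5 mM MgCl2, 2 h room temperature; nonspecific binding with 1000-fold excess unlabeled (R)-QNB.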

[2] = molecular target: T2, Muscarinic acetylcholine receptor M2 (Homo sapiens, UniProt P08172); test: Inhibition of [3H](R)-QNB binding to human M2 receptor expressed in A9 L cells; assay type: cell-based, A9L; summary of the method: as §1
T2 sequence (P08172 whole entry): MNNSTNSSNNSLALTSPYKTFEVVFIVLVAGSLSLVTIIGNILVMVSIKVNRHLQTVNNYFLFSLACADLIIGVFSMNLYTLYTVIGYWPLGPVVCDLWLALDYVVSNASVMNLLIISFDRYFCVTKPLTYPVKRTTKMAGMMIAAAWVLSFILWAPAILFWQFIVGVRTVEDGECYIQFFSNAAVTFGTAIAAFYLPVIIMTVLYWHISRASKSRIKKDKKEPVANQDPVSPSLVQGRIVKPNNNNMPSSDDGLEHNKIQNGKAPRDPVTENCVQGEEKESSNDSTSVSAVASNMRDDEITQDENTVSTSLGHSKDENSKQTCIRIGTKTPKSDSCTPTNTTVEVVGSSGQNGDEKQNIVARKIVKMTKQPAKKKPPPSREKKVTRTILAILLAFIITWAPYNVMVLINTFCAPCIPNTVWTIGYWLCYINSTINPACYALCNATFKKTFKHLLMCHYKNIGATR

[3] = molecular target: T3, Muscarinic acetylcholine receptor M4 (Homo sapiens) (UniProt P08173); test: Activity at human M4 receptor assessed as inhibition of forskolin-stimulated cAMP accumulation relative to carbachol; assay type: functional
T3 sequence (whole entry): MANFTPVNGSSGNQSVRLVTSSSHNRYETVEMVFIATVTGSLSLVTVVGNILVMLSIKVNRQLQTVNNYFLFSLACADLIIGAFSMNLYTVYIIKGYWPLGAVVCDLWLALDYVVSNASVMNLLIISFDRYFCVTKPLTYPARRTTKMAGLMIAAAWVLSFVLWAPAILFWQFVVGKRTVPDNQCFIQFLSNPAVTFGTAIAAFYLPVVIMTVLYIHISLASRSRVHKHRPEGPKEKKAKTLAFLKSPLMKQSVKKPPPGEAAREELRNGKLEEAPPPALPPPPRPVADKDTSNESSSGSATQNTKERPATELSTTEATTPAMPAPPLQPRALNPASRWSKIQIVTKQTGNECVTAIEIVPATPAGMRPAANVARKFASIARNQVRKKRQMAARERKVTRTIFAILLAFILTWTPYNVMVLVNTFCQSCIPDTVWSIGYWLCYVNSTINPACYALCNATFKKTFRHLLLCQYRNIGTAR

[4] = molecular target: T2, Muscarinic acetylcholine receptor M2; test: Activity at human M2 receptor assessed as inhibition of forskolin-stimulated cAMP accumulation; assay type: functional
[5] = molecular target: T4, Muscarinic acetylcholine receptor M1 (Homo sapiens, UniProt P11229); test: Agonist activity at human M1 receptor expressed in A9 L cells assessed as stimulation of phosphoinositide hydrolysis; assay type: functional, cell-based, L929
T4 sequence (P11229 whole entry): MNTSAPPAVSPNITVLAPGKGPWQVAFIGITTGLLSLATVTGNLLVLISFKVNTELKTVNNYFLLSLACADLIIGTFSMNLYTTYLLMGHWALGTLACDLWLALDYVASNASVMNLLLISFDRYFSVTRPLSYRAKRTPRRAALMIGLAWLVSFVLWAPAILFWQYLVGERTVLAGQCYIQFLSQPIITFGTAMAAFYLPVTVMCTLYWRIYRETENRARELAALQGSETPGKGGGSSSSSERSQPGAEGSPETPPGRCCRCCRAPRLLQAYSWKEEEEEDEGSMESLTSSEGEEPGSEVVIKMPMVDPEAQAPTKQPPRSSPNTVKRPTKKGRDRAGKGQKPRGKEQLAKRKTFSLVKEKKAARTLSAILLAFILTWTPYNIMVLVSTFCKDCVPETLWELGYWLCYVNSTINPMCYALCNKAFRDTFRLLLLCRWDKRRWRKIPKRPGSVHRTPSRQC

[6] = molecular target: T5, Muscarinic acetylcholine receptor M3 (Homo sapiens, UniProt P20309); test: Agonist activity at human M3 receptor expressed in A9 L cells assessed as stimulation of phosphoinositide hydrolysis relative to carbachol; assay type: functional, cell-based; conditions: L929
Summary of the method: (§2)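 A9 L cells stably expressing the receptor, seeded 24 h, labelled overnight with 10 µCi/mL [3H]inositol in inositol-free DMEM; ligands in HBSS with 10 mM LiCl, 20 mM HEPES, 37 °C, 1 h; formic acid extraction, inositol phosphates counted by SPA beads.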
Target sequence in this assay (P20309 whole entry, looked up): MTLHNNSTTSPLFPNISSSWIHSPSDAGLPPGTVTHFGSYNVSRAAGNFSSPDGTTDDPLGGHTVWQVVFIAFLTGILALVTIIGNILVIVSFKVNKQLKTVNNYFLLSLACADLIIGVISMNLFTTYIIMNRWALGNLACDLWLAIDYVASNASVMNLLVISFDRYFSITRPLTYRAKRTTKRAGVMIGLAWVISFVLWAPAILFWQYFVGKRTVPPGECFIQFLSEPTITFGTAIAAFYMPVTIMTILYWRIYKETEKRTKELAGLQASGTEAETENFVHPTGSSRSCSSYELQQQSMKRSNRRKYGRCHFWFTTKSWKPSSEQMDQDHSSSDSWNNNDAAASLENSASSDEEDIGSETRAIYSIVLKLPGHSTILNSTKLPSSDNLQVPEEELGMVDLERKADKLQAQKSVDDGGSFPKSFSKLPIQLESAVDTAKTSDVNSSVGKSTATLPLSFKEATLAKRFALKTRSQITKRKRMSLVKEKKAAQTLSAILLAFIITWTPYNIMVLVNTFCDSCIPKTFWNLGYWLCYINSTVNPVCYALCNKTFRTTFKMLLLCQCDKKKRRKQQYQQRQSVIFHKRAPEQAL

[7] = molecular target: T6, Muscarinic acetylcholine receptor M5 (Homo sapiens) (UniProt P08912); test: Agonist activity at human M5 receptor expressed in A9 L cells assessed as stimulation of phosphoinositide hydrolysis at 100 uM relative to carbachol; assay type: functional, cell-based; conditions: L929
T6 sequence (whole entry): T1 sequence (P08912 whole entry)

[8] = molecular target: T7, Muscarinic acetylcholine receptor M1 (Homo sapiens) (UniProt P11229); test: Agonist activity at human M1 receptor expressed in A9 L cells assessed as stimulation of phosphoinositide hydrolysis relative to carbachol; assay type: functional, cell-based; conditions: L929; summary of the method: as §2
T7 sequence (whole entry): T4 sequence (P11229 whole entry)

[9] = molecular target: T4, Muscarinic acetylcholine receptor M1; test: Inhibition of [3H](R)-QNB binding to human M1 receptor expressed in A9 L cells; assay type: cell-based, A9L
[10] = molecular target: T8, Muscarinic acetylcholine receptor M4 (Homo sapiens, UniProt P08173); test: Inhibition of [3H](R)-QNB binding to human M4 receptor expressed in A9 L cells; assay type: cell-based, A9L; summary of the method: as §1
T8 sequence (P08173 whole entry): T3 sequence (whole entry)

[11] = molecular target: T5, Muscarinic acetylcholine receptor M3; test: Inhibition of [3H](R)-QNB binding to human M3 receptor expressed in A9 L cells; assay type: cell-based, A9L
Target sequence in this assay (P20309 whole entry): as the sequence (P20309 whole entry, looked up) above

[12] = molecular target: T8, Muscarinic acetylcholine receptor M4; test: Activity at human M4 receptor assessed as inhibition of forskolin-stimulated cAMP accumulation; assay type: functional
[13] = molecular target: T5, Muscarinic acetylcholine receptor M3; test: Antagonist activity at human M3 receptor assessed as inhibition of carbachol […]; conditions: read-out: pA2 (converted)
Target sequence in this assay (P20309 whole entry): as the sequence (P20309 whole entry, looked up) above

[14] = molecular target: T9, Muscarinic acetylcholine receptor M2 (Homo sapiens) (UniProt P08172); test: Activity at human M2 receptor assessed as inhibition of forskolin-stimulated cAMP accumulation relative to carbachol; assay type: functional
T9 sequence (whole entry): T2 sequence (P08172 whole entry)

[15] = molecular target: T6, Muscarinic acetylcholine receptor M5 (Homo sapiens); test: Agonist activity at human M5 receptor expressed in A9 L cells assessed as stimulation of phosphoinositide hydrolysis relative to carbachol; assay type: functional, cell-based; conditions: L929; summary of the method: as §2
[16] = molecular target: T9, Muscarinic acetylcholine receptor M2 (Homo sapiens); test: Activity at human M2 receptor assessed as inhibition of forskolin-stimulated cAMP accumulation at 1 mM relative to carbachol; assay type: functional
[17] = molecular target: T3, Muscarinic acetylcholine receptor M4 (Homo sapiens); test: Activity at human M4 receptor assessed as inhibition of forskolin-stimulated cAMP accumulation at 1 mM relative to carbachol; assay type: functional

For Clc1ccc2c(c1)N=C(N1CCNCC1)c1ccccc1N2, the Activity (Rattus norvegicus) was “inactive”.

COc1nsnc1OCCOCCOCCOCCOCCOc1nsnc1C1=CCCN(C)C1 was tested, and the Ki [1] was 100 nM, the Ki [2] was 2.51 nM and the Imax [3] was 37%. The IC50 [4] was 398 nM, the EC50 [5] was 251 nM and the Activity [6] was “inactive”. The Smax [7] was 0.95%, the Smax [8] was 28% and the Ki [9] was 398 nM. For the same compound, the Ki [10] was 12.6 nM, the Ki [11] was 1580 nM and the IC50 [12] was 398 nM. The Kb [13] was 63.1 nM and the Imax [14] was 98%.

For COc1nsnc1OCCOCCOc1nsnc1C1=CCCN(C)C1, the Ki [1] was 251 nM, the Ki [2] was 39.8 nM and the Imax [3] was 47%. The IC50 [4] was 79.4 nM, the EC50 [5] was 1000 nM and the Activity [6] was “inactive”. For the same compound, the Smax [7] was 0.83%, the Smax [8] was 11% and the Ki [9] was 794 nM. For the same compound, the Ki [10] was 63.1 nM, the Ki [11] was 50.1 nM and the IC50 [12] was 7940 nM. For the same compound, the Imax [14] was 77%.

With O=C(CCCN1CCC(O)(c2ccc(Cl)cc2)CC1)c1ccc(F)cc1 the Activity (Rattus norvegicus) was “Active”.

With COc1nsc(OCCCOCCCOCCCOc2nsnc2C2=CCCN(C)C2)n1 the Ki [1] was 251 nM, the Ki [2] was 63.1 nM and the Imax [3] was 130%. The EC50 [5] was 501 nM, the Activity [6] was “inactive” and the Smax [8] was 27%. For the same compound, the Activity [15] was “inactive”, the Ki [9] was 63.1 nM and the Ki [10] was 158 nM. For the same compound, the Ki [11] was 200 nM, the IC50 [12] was 6310 nM and the Imax [14] was “inactive”.

CN1CCN(C2=Nc3cc(Cl)ccc3Nc3ccccc32)CC1 was tested, and the Activity (Rattus norvegicus) was “Active”.

COc1nsnc1OCCCOCCCOCCCOc1nsnc1C1=CCCN(C)C1 was tested, and the Ki [1] was 100 nM, the Imax [16] was 130% and the Ki [2] was 158 nM. For the same compound, the EC50 [5] was 3160 nM, the Imax [17] was 260% and the Activity [6] was “inactive”. For the same compound, the Smax [8] was 21%, the Smax [15] was 0.6% and the Ki [9] was 100 nM. The Ki [10] was 158 nM and the Ki [11] was 200 nM.

CN1CCC=C(c2nsnc2OCCOCCOCCOCCO)C1 gave a Ki [1] of 3980 nM, a Ki [2] of 316 nM and an Imax [3] of 110%. The IC50 [4] was 7.94 nM, the EC50 [5] was 794 nM and the Activity [6] was “inactive”. For the same compound, the Smax [8] was 7.9%, the Smax [15] was 7.4% and the Ki [9] was 1000 nM. It also gave a Ki [10] of 794 nM, a Ki [11] of 316 nM and an IC50 [12] of 25100 nM. It also gave an Imax [14] of 86%.

COc1nsnc1OCCOCCOCCOc1nsnc1C1=CCCN(C)C1 showed a Ki [1] of 631 nM, a Ki [2] of 39.8 nM and an Imax [3] of 100%. The IC50 [4] was 3160 nM, the EC50 [5] was 794 nM and the Activity [6] was “inactive”. The Smax [7] was 1.3%, the Smax [8] was 13% and the Ki [9] was 316 nM. For the same compound, the Ki [10] was 79.4 nM, the Ki [11] was 251 nM and the IC50 [12] was 7940 nM. It also gave an Imax [14] of 110%.
